Source: ChEMBL document CHEMBL3124914, “Cytotoxic clerodane diterpenes from Zuelania guidonia” (J Nat Prod, 2014)

Columns and labels:
[1] = Cytotoxicity against human MIAPaCa2 cells assessed as cell viability after 24 hrs by MTT assay; assay type: functional, cell-based; conditions: MIA PaCa-2, 24 h
Summary of the method: (§1)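 Cells kept at 37 °C, 5% CO2 in RPMI 1640 with 10% heat-inactivated FBS, […] streptomycin, and 100 U/mL penicillin. Seeding per well: 1.2 × 10^4 for MIA-PaCa-2, 4 × 10^4 for CCRF-CEM and CEM-ADR5000, and 2 × 10^5 for PBMCs from healthy donors. Compounds were given in DMSO (0.1% DMSO solvent control) at various concentrations for 24 h. Read-out was MTT, and IC50 was taken by nonlinear regression.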

CCRF-CEM = assay: Cytotoxicity against human CCRF-CEM cells assessed as cell viability after 24 hrs by MTT assay; assay type: functional, cell-based; summary of the method: as §1
PBMC = assay: Cytotoxicity against human PBMC assessed as cell viability after 24 hrs by MTT assay; assay type: cell-based; summary of the method: as §1
[2] = Cytotoxicity against human CEM/ADR5000 cells assessed as cell viability after 24 hrs by MTT assay; assay type: functional, cell-based; conditions: ADR5000, 24 h; summary of the method: as §1

C=CC(=C)CC[C@]1(C)[C@H](C)C[C@H](O)[C@@]23C(=C[C@@H](OC(=O)/C=C/c4ccccc4)C[C@@H]12)[C@@H](OC(C)=O)O[C@H]3OC(C)=O (relative stereo)
IC50 [1]: 4.6 µM
IC50 (CCRF-CEM): 1.6 µM
IC50 (PBMC): > 10 µM
IC50 [2]: 4.6 µM

C=CC(=C)CC[C@]1(C)[C@H](C)C[C@H](OC(=O)CC(O)CCCCCCCCC)[C@@]23C(=C[C@H](O)C[C@@H]12)[C@@H](OC(C)=O)O[C@H]3OC(C)=O (relative stereo)
IC50 [1]: 7.4 µM
IC50 (CCRF-CEM): 2.5 µM
IC50 (PBMC): > 10 µM
IC50 [2]: 5.7 µM

C=CC(=C)[C@H](O)C[C@]1(C)[C@H](C)C[C@H](OC(=O)CC(O)CCCCCCCCC)[C@@]23C(=C[C@H](O)C[C@@H]12)[C@@H](OC(C)=O)O[C@H]3OC(C)=O (relative stereo)
IC50 [1]: > 10 µM
IC50 (CCRF-CEM): 5.5 µM
IC50 (PBMC): > 10 µM
IC50 [2]: > 10 µM

CC(=O)O[C@H]1O[C@@H](OC(C)=O)[C@]23C1=C[C@H](O)C[C@H]2[C@](C)(CCC1=CCOOC1)[C@H](C)C[C@@H]3OC(=O)/C=C/c1ccccc1 (relative stereo)
IC50 [1]: 6.9 µM
IC50 (CCRF-CEM): 1.9 µM
IC50 (PBMC): > 10 µM
IC50 [2]: 7.5 µM

C=CC(=C)[C@@H](O)C[C@]1(C)[C@H](C)C[C@H](OC2OC[C@@H](O)[C@H](O)[C@H]2O)[C@@]23C(=C[C@H](OC(=O)CCCCCCCCC)C[C@@H]12)[C@@H](OC(C)=O)O[C@H]3OC(C)=O (relative stereo)
IC50 [1]: > 10 µM
IC50 (CCRF-CEM): 9.1 µM
IC50 (PBMC): > 10 µM
IC50 [2]: > 10 µM

CCCCCCCCCC(=O)O[C@H]1C=C2[C@@H](OC(C)=O)O[C@@H](OC(C)=O)[C@]23[C@@H](OC2OC[C@@H](O)[C@H](O)[C@H]2O)C[C@@H](C)[C@@](C)(C[C@H](O)C2=CCOOC2)[C@@H]3C1 (relative stereo)
IC50 [1]: > 10 µM
IC50 (CCRF-CEM): 8 µM
IC50 (PBMC): > 10 µM
IC50 [2]: > 10 µM

CCCCCCCCCC(=O)O[C@H]1C=C2[C@@H](OC(C)=O)O[C@@H](OC(C)=O)[C@]23[C@@H](OC2OC[C@@H](O)[C@H](O)[C@H]2O)C[C@@H](C)[C@@](C)(C[C@@H](O)C2=CCOOC2)[C@@H]3C1 (relative stereo)
IC50 [1]: > 10 µM
IC50 (CCRF-CEM): 8.4 µM
IC50 (PBMC): > 10 µM
IC50 [2]: > 10 µM

C=CC(=C)CC[C@]1(C)[C@H](C)CC[C@@]23C(=CC(=O)C[C@@H]12)[C@@H](OC(C)=O)O[C@H]3OC(C)=O (relative stereo)
IC50 [1]: > 10 µM
IC50 (CCRF-CEM): 9.5 µM
IC50 (PBMC): > 10 µM
IC50 [2]: > 10 µM

C=CC(=C)CC[C@]1(C)[C@H](C)C[C@H](OC(=O)/C=C/c2ccccc2)[C@@]23C(=C[C@H](O)C[C@@H]12)[C@@H](OC(C)=O)O[C@H]3OC(C)=O (relative stereo)
IC50 [1]: > 10 µM
IC50 (CCRF-CEM): 5.3 µM
IC50 (PBMC): > 10 µM
IC50 [2]: 8.6 µM

CC[C@@]1(O)C(=O)OCc2c1cc1n(c2=O)Cc2cc3ccccc3nc2-1 [CAMPTOTHECIN]
IC50 [1]: > 10 µM
IC50 (CCRF-CEM): 0.08 µM
IC50 (PBMC): > 10 µM
IC50 [2]: 0.3 µM

COc1cccc2c1C(=O)c1c(O)c3c(c(O)c1C2=O)C[C@@](O)(C(=O)CO)C[C@@H]3O[C@H]1C[C@H](N)[C@H](O)[C@H](C)O1 [DOXORUBICIN]
IC50 [1]: 4.8 µM
IC50 (CCRF-CEM): 0.5 µM
IC50 (PBMC): > 10 µM
IC50 [2]: > 10 µM
